Experimental data published in ChEMBL document CHEMBL1152770, “Inhibitors of hepatitis C virus polymerase: synthesis and biological characterization of unsymmetrical dialkyl-hydroxynaphthalenoyl-benzothiadiazines” (J Med Chem, 2009).
One block for each compound: values may come before it.

Legend:
[1] = Metabolic stability in rat liver microsomes assessed as intrinsic clearance; type: ADME, Microsome
[2] = Metabolic stability in dog liver microsomes assessed as intrinsic clearance; type: ADME, Canis lupus familiaris, Microsome
[3] = Metabolic stability in monkey liver microsomes assessed as intrinsic clearance; type: ADME, Macaca mulatta, Microsome; conditions: rhesus monkey
[4] = Metabolic stability in human liver microsomes assessed as intrinsic clearance; type: ADME, Microsome
Hepatocyte [5] = experiment: Metabolic stability in rat hepatocytes assessed as intrinsic clearance; type: ADME, cell-based, Liver
[6] = Metabolic stability in dog hepatocytes assessed as intrinsic clearance; type: ADME, cell-based, Canis lupus familiaris, Liver, Hepatocyte
[7] = Metabolic stability in monkey hepatocytes assessed as intrinsic clearance; type: ADME, cell-based, Macaca mulatta, Liver, Hepatocyte; conditions: rhesus monkey
Hepatocyte [8] = experiment: Metabolic stability in human hepatocytes assessed as intrinsic clearance; type: ADME, cell-based, Liver
[9] = Cytotoxicity against human HuH7 cells by MTT assay; type: cell-based, Huh-7; conditions: read-out: TD50 (the source's name)
How it was run: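 Cytotoxicity in Huh-7 replicon cultures measured by MTT colorimetric assay after the four-day incubation.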

Hepatitis C virus [10] = experiment: Ratio of EC50 for HCV isolate Con1 in presence of 40% human serum to EC50 for HCV isolate Con1; type: functional, Hepacivirus hominis
How it was run: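 Genotype 1b-con1 subgenomic replicon in Huh-7 cells. Four-day incubation with inhibitor in medium with 5% FBS, with or without 40% human serum. EC50 from the fall in HCV RNA copy number by real-time PCR. Ratio is EC50 with serum over EC50 without.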

[11] = Elimination half life in rat at 5 mg/kg, iv; type: ADME, organism-based; parameters: dose 5 mg/kg, route intravenous; conditions: in vivo, read-out: beta t1/2 (converted)
How it was run: (§1)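 Vehicle DMSO:PEG400 (10:90, v/v). Dosing at 5 mg/kg in rat and monkey; dog 5 mg/kg or 2.5 mg/kg. Protein precipitation with acetonitrile, then LC-MS/MS in negative-ion MRM (m/z 516.2→437.0) against spiked standards with internal standard.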

[12] = Volume of distribution at steady state in rat at 5 mg/kg, iv; type: ADME, organism-based; parameters: dose 5 mg/kg, route intravenous; conditions: in vivo, read-out: Vdss
How it was run: (§2)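 Single intravenous dose. Heparinized plasma sampled at 0.1, 0.25, 0.5, 1, 2, 4, 6, 9, 12 and 24 h, plus 3 and 15 h in dog. Drug was isolated by acetonitrile protein precipitation and quantified by LC-MS in negative-ion MRM mode (m/z 516.2→437.0) against an internal standard. Concentrations came from unweighted linear regression of spiked standards.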

[13] = Terminal phase volume of distribution in rat at 5 mg/kg, iv; type: ADME, organism-based; parameters: dose 5 mg/kg, route intravenous; conditions: in vivo, read-out: Vbeta; how it was run: as §2
[14] = AUC in rat at 5 mg/kg, iv; type: ADME, organism-based; parameters: dose 5 mg/kg, route intravenous; conditions: plasma; how it was run: as §1
[15] = Plasma clearance in rat at 5 mg/kg, iv; type: ADME, organism-based; parameters: dose 5 mg/kg, route intravenous; how it was run: as §1
[16] = Drug level in rat liver at 5 mg/kg, po after 6 hrs; type: ADME, organism-based; parameters: dose 5 mg/kg, route oral; conditions: read-out: Drug uptake
How it was run: (§3)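 Rats dosed orally at 5 mg/kg, four groups, sacrificed at 6 and 12 h. Plasma and liver homogenate extracted by acetonitrile protein precipitation with internal standard and quantified by LC-MS (negative-ion MRM). Liver/plasma ratio taken from the two concentrations.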

[17] = Drug level in rat liver at 5 mg/kg, po after 12 hrs; type: ADME, organism-based; parameters: dose 5 mg/kg, route oral; conditions: read-out: Drug uptake; how it was run: as §3
[18] = Elimination half life in dog at 5 mg/kg, iv; type: ADME, organism-based, Canis lupus familiaris; parameters: dose 5 mg/kg, route intravenous; conditions: in vivo, read-out: beta t1/2 (converted); how it was run: as §1
[19] = Volume of distribution at steady state in dog at 5 mg/kg, iv; type: ADME, organism-based, Canis lupus familiaris; parameters: dose 5 mg/kg, route intravenous; conditions: in vivo, read-out: Vdss; how it was run: as §2
[20] = Terminal phase volume of distribution in dog at 5 mg/kg, iv; type: ADME, organism-based, Canis lupus familiaris; parameters: dose 5 mg/kg, route intravenous; conditions: in vivo, read-out: Vbeta; how it was run: as §1
[21] = AUC in dog at 5 mg/kg, iv; type: ADME, organism-based, Canis lupus familiaris; parameters: dose 5 mg/kg, route intravenous; conditions: plasma; how it was run: as §1
[22] = Plasma clearance in dog at 5 mg/kg, iv; type: ADME, organism-based, Canis lupus familiaris; parameters: dose 5 mg/kg, route intravenous; how it was run: as §1
[23] = Elimination half life in monkey at 5 mg/kg, iv; type: ADME, organism-based, Macaca mulatta; parameters: dose 5 mg/kg, route intravenous; conditions: rhesus monkey, in vivo, read-out: beta t1/2 (converted); how it was run: as §1
[24] = Volume of distribution at steady state in monkey at 5 mg/kg, iv; type: ADME, organism-based, Macaca mulatta; parameters: dose 5 mg/kg, route intravenous; conditions: rhesus monkey, in vivo, read-out: Vdss; how it was run: as §2
[25] = Terminal phase volume of distribution in monkey at 5 mg/kg, iv; type: ADME, organism-based, Macaca mulatta; parameters: dose 5 mg/kg, route intravenous; conditions: rhesus monkey, in vivo, read-out: Vbeta; how it was run: as §2
[26] = AUC in monkey at 5 mg/kg, iv; type: ADME, organism-based, Macaca mulatta; parameters: dose 5 mg/kg, route intravenous; conditions: rhesus monkey, plasma; how it was run: as §1
[27] = Plasma clearance in monkey at 5 mg/kg, iv; type: ADME, organism-based, Macaca mulatta; parameters: dose 5 mg/kg, route intravenous; conditions: rhesus monkey; how it was run: as §1
[28] = Inhibition of HCV isolate BK NS5B polymerase after 3 hrs by scintillation counting
[29] = Inhibition of HCV isolate H77 NS5B polymerase after 3 hrs by scintillation counting
Hepatitis C virus [30] = experiment: Antiviral activity against HCV isolate Con1 in human Huh7 cells assessed as reduction in viral RNA after 4 days by RT-PCR; conditions: isolate Con1, Huh-7, 96 h
Hepatitis C virus [31] = experiment: Antiviral activity against HCV 1a containing chimeric genotype 1a-H77/1b-con1 subgenom in human Huh7 cells assessed as reduction in viral RNA after 4 days by RT-PCR; conditions: subtype 1a, Huh-7, 96 h
[32] = Plasma concentration in rat at 5 mg/kg, po after 6 hrs; type: ADME, organism-based; parameters: dose 5 mg/kg, route oral; how it was run: as §1
[33] = Plasma concentration in rat at 5 mg/kg, po after 12 hrs; type: ADME, organism-based; parameters: dose 5 mg/kg, route oral; how it was run: as §1
[34] = Ratio of drug level in liver to plasma in rat at 5 mg/kg, po after 6 hrs; type: ADME, organism-based; parameters: dose 5 mg/kg, route oral; how it was run: as §3
[35] = Ratio of drug level in liver to plasma in rat at 5 mg/kg, po after 12 hrs; type: ADME, organism-based; parameters: dose 5 mg/kg, route oral; how it was run: as §3
[36] = Aqueous solubility in 50 mM phosphate buffer at pH 7.4; type: physicochemical
How it was run: (§4)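 Equilibrium solubility in PEG 400, in 50 mM citrate buffer pH 4 or in 50 mM phosphate buffer pH 7.4. Buffers brought to ionic strength 0.155 M with NaCl. Vials rotated at 25 °C for 4 days, final pH measured, then supernatant assayed by reverse-phase HPLC at 262 nm against a linear standard curve.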

[37] = Solubility in polyethylene glycol 400 at 25 deg C; type: physicochemical; how it was run: as §4
[38] = n-Octanol-phosphate buffer distribution coefficient, log D at pH 7.4; type: physicochemical
How it was run: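 Compound was dissolved in n-octanol and mixed with 50 mM phosphate buffer, isotonic with NaCl, pH 7.4. The mixture was tumbled at 25 °C, 25 rpm, for 2-3 days, then centrifuged to split the phases. Each phase was assayed by reverse-phase HPLC (UV 262 nm) against a linear standard curve. D is the octanol/buffer concentration ratio.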

SMILES: CC(C)CC[C@@]1(C)C(=O)C(C2=NS(=O)(=O)c3cc(NS(C)(=O)=O)ccc3N2)=C([O-])c2ccccc21.[Na+]
microsomal CLint [1]: 36.3 µL/min/mg | microsomal CLint [2]: 3.5 µL/min/mg | microsomal CLint [3]: 62 µL/min/mg | microsomal CLint [4]: 29.6 µL/min/mg | CL (Hepatocyte [5]): 9 µL/min/mg | CL [6]: 2.2 µL/min/mg | CL [7]: 29.2 µL/min/mg | CL (Hepatocyte [8]): 6.8 µL/min/mg | CC50 [9]: 35300 nM | Ratio EC50 (Hepatitis C virus [10]): 14 | half-life [11]: 1.2 h | Vd [12]: 1.72 L/kg | Vd [13]: 1.97 L/kg | AUC [14]: 5200 ng·h/mL | clearance [15]: 16 mL/min/kg | concentration at 6 h [16]: 3800 ng/g | concentration at 12 h [17]: 1430 ng/g | half-life [18]: 2.7 h | Vd [19]: 1.1 L/kg | Vd [20]: 1.74 L/kg | AUC [21]: 11800 ng·h/mL | clearance [22]: 7.33 mL/min/kg | half-life [23]: 0.7 h | Vd [24]: 0.19 L/kg | Vd [25]: 0.5 L/kg | AUC [26]: 10200 ng·h/mL | clearance [27]: 8.5 mL/min/kg | IC50 [28]: 0.9 nM | IC50 [29]: 1.3 nM | EC50 (Hepatitis C virus [30]): 3 nM | EC50 (Hepatitis C virus [31]): 11 nM

SMILES: CC(C)(C)CC[C@@]1(C)C(=O)C(C2=NS(=O)(=O)c3cc(NS(C)(=O)=O)ccc3N2)=C(O)c2ccccc21
concentration at 6 h [32]: 2240 nM | concentration at 12 h [33]: 320 nM | Kp at 6 h [34]: 17 | Kp at 12 h [35]: 20 | concentration at 6 h [16]: 21800 ng/g | concentration at 12 h [17]: 4190 ng/g

solubility [36]: < 0.07 µg/mL | solubility [37]: > 191.8 mg/mL | logD [38]: 1.45
SMILES: CS(=O)(=O)Nc1ccc2c(c1)S(=O)(=O)N=C(c1c([O-])c3ccccc3n(NC3CCC3)c1=O)N2.[Na+]

IC50 [28]: 2300 nM | IC50 [29]: 624 nM
SMILES: CC(C)CC[C@]1(C)C(=O)C(C2=NS(=O)(=O)c3cc(NS(C)(=O)=O)ccc3N2)=C(O)c2ccccc21
